For six compounds, outcome and IC50 results are on record in PubChem BioAssay AID623915 (Johns Hopkins Ion Channel Center, 2012).

The structures appear in SMILES notation. Where “and” joins values, the source holds several entries; their conditions need not be identical. Identical values can stand only once. Calls of active or inactive are those of the source.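 The calls were made as follows: active = more than 50% block of the TASK1 potassium channel current at 10 µM; inactive = the rest.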

In general, IC50 refers to the concentration at which inhibition is half-maximal.

Chain of Potassium channel subfamily K member 3 (Rattus norvegicus) (O54912 whole entry, looked up): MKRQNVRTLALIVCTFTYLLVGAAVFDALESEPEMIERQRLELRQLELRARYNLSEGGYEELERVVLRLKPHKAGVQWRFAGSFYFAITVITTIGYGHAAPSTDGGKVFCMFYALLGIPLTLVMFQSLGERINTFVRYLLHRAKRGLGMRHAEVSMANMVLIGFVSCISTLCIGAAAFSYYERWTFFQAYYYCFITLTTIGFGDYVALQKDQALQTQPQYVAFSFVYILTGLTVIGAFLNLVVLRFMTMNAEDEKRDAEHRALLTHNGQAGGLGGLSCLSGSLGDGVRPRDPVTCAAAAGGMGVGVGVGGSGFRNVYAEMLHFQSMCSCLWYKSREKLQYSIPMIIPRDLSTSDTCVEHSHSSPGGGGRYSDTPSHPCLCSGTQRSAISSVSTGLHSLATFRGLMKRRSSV

In the assay the target is Potassium channel subfamily K member 3 (Rattus norvegicus) (UniProt O54912). Description: KCNK3 channel block by electrophysiology – automated electrophysiology, QPatch, CHO cells, selectivity assay for KCNK9 inhibitor project, SAR follow-up (AID 623915). The conditions noted are these: CHO-TASK1 cells, QPatch whole-cell current inhibition. The method, boiled down:
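Detection: automated patch clamp, current read at -30 mV; material: Inducible-TASK1 CHO cells; schedule: 5 min exposure at each compound concentration; medium: external bath solution with 140 mM K+, pH 7.40; read-out: per-cell IC50 from Hill fit, slope one, fractional block 0–1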
For orientation: In patch-clamp work, channel activity is measured electrically.
For the compound `C[C@H]([C@@H]1CC2CC[C@H]1C2)n1c(-c2ccsc2)n[nH]c1=S`, the outcome was inactive.
In the case of `CC(C1CC2CCC1C2)n1c(-c2ccco2)n[nH]c1=S` (stereo unspecified), the half-maximal inhibitory concentration (IC50) is 820 nM.
Same read-out and setting: next, `CC(C1CC2CCC1C2)n1c(-c2ccco2)nn(CCc2ccncc2)c1=S` (stereo unspecified): 1850 nM; `C[C@@H]([C@@H]1CC2CC[C@H]1C2)n1c(-c2ccco2)n[nH]c1=S`: 3200 nM; `C[C@H](C1CCCCC1)n1c(-c2ccsc2)n[nH]c1=S`: 6430 nM.
On the same count and under the same terms, next, `C[C@@H]([C@@H]1CC2CC[C@H]1C2)n1c(-c2ccsc2)n[nH]c1=S`: 1960 nM and 6430 nM.
